# PAFAH1B2 inh = PAFAH1B2 (human) inhibition. P68402. recombinant PAFAH1B2, FP-rhodamine activity probe, fluorescence polarization. inhibition, % at 3.39 µM. 340,000 compounds, 1.2% hits;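 active = inhibition above the mean of all tested compounds plus 3 SD, cut at about 24% in these data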;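 also: 0% = enzyme with DMSO and 100% = wells lacking PAFAH1B2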
# Target sequence (P68402 whole entry, looked up): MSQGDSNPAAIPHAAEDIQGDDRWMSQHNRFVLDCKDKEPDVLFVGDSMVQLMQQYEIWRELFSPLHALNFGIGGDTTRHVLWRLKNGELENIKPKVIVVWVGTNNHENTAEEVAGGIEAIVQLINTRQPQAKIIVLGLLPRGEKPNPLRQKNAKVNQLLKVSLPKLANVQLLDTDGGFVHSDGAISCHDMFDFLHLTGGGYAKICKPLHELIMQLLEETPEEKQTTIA
# pPAFAH inh = pPAFAH (human) enzyme inhibition; recombinant pPAFAH, FP-rhodamine probe fluorescence polarization; 330,000 compounds, 1.5% hits; inhibition, % at 3.39 µM;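 active = inhibition above the mean inhibition across the screen plus 3 SD, cut at about 25% in these data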;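 also: inhibitors block binding of the rhodamine activity-based probe so polarization drops; 0% = enzyme with DMSO and 100% = wells lacking pPAFAH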
# mABHD4 FP = ABHD4 (mouse) inhibition, primary FP screen | Q8VD66 | purified mABHD4, FP-Rh probe fluorescence polarization | inhibition, % at 8.92 µM | 370,000 compounds, 0.54% hits | AID 720543;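 active = inhibition exceeding the mean over every tested compound plus 3 SD, cut at about 30% in these data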;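 also: 0% = plate median of compound wells and 100% = S159A mutant with DMSO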
#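 Doses – 8.92 µM, single dose · Material – wild-type mouse ABHD4 protein · Replication – single well per compound (singlicate) · Measure – percent inhibition of probe binding, normalized to plate controls · Schedule – 45 min compound pre-incubation plus 60 min probe step, 25 °C · Detection – fluorescence polarization with parallel and perpendicular emission, 525/598 nm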
# HTRA1 inh = blocks human HTRA1 serine peptidase; AID 504803; 340,000 compounds, 0.5% hits; Q92743; recombinant HTRA1, FP-rhodamine activity-based probe, fluorescence polarization; inhibition, % at 5.96 µM; in the data active = inhibition above about 36%;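 also: 0% = enzyme with DMSO and 100% = wells lacking enzyme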
# PAFAH2 inh = inhibitors of human PAFAH2; Q99487; 340,000 compounds, 0.99% hits; recombinant PAFAH2, FP-rhodamine activity probe, fluorescence polarization; AID 492956; inhibition, % at 3.39 µM;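 active = inhibition above the mean over all tested compounds plus 3 SD, cut at about 30% in these data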;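 also: inhibitors block probe labeling of enzyme so polarization drops; 0% = enzyme with DMSO and 100% = wells lacking PAFAH2 protein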
# PAFAH1B3 FP inh = PAFAH1B3 (human) inhibition. inhibition, % at 3.39 µM. Q15102. 340,000 compounds, 0.28% hits. recombinant PAFAH1B3, FP-rhodamine probe, fluorescence polarization;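 active = inhibition above the screen-wide average of all tested compounds plus 3 SD, cut at about 25% in these data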;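 also: 0% = enzyme with DMSO only and 100% = wells lacking PAFAH1B3 protein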
# Target sequence (Q15102 whole entry, looked up): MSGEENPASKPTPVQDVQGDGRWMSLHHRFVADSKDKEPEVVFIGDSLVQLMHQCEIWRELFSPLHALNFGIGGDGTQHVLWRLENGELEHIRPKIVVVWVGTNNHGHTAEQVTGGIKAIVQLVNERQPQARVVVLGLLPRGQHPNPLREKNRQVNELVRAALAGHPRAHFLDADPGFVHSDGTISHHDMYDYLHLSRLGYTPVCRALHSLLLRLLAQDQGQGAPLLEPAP
# HTRA1 conf = confirmation of human HTRA1 inhibitors. shares compounds with HTRA1 inh. recombinant HTRA1, FP-rhodamine activity-based probe, fluorescence polarization. inhibition, % at 5.96 µM. 1,600 compounds, 66% hits. AID 540248;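 active = mean inhibition over three repeats above a set limit taken from the earlier primary screen, cut at about 37% in these data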;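 also: 0% = HTRA1 with DMSO and 100% = wells lacking HTRA1; inhibitors block probe binding so polarization drops and inhibition rises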
# * hit, by the source's call; nt = not tested or not shown. Compounds with a hit are over-represented: about 2.8% of the library has one in this group of screens.
SMILES,PAFAH1B2 inh,pPAFAH inh,mABHD4 FP,HTRA1 inh,PAFAH2 inh,PAFAH1B3 FP inh,HTRA1 conf
CC(=NNc1nc2ccccc2o1)c1cc2ccccc2cn1,-1,nt,16,56*,8,5,70*
COc1ccc(NS(=O)(=O)c2cc(N=Nc3c(O)[nH]c(=O)[nH]c3=O)ccc2Cl)cc1,7,17,8,5,7,3,nt
O=C(NC1CCCCN(Cc2ccc(Cl)cc2)C1=O)c1cccc(C(F)(F)F)c1 (stereo unspecified),nt,nt,-12,nt,nt,nt,nt
COc1ccc(CNC(=O)CSc2nc3c([nH]2)c(=O)n(C)c(=O)n3C)cc1,nt,nt,-5,nt,nt,nt,nt
COc1ccccc1N1C(=O)N(C(C)=O)C2C1Nc1ccccc1N2C (stereo unspecified),3,11,26,49*,21,17,8
CC1(OC(=O)CCc2ccccc2)C(=O)C=C2C=C(c3ccc(C#N)cc3)N(c3ccccc3)C=C2C1=O (stereo unspecified),1,12,3,16,2,11,nt
COC(=O)C1CN(Cc2cn(Cc3ccc(Cl)cc3)nn2)CCS(=O)(=O)N1Cc1ccc(F)cc1 (stereo unspecified),nt,nt,-4,nt,nt,nt,nt
CC(C)CNc1ccc2c(c1)OC[C@@H](CC(C)C)NS2(=O)=O,nt,nt,-12,nt,nt,nt,nt
Cc1cc2ccccc2n1CCNC(=O)c1ccc(Br)o1,5,10,15,57*,1,6,20
COc1ccc(-c2cc(C3CC3)nc(N)c2C#N)cc1,4,11,-11,-17,1,1,nt
O=C(NC(c1ccc(Cl)cc1)c1cc(Cl)c2cccnc2c1O)c1cccnc1 (stereo unspecified),4,22,0,60*,-7,11,52*
Oc1ccc2ccccc2c1C=NN1CCN(Cc2ccc(Cl)cc2)CC1,nt,nt,1,nt,nt,nt,nt
O=C1CSC(=S)N1N=Cc1c[nH]c2ccc(Br)cc12,nt,nt,25,56*,nt,nt,60*
COc1ccc(-c2nnc(SCC(=O)Nc3cccc4ccccc34)n2Cc2ccco2)cc1,nt,nt,-7,nt,nt,nt,nt
COc1ccccc1NC(=S)NCc1ccc2c(c1)cc(C)n2C,2,6,2,38*,-1,6,-6
Cc1ccc(NC(=O)Cc2ccc(OC(F)F)cc2)c(S(=O)(=O)N2CCOCC2)c1,nt,nt,5,nt,nt,nt,nt
COc1ccccc1/C=N/NC(=O)c1ccc(C)nc1,3,2,-2,5,8,9,nt
COc1cc(/C=C/C(=O)NCC(=O)N2CCC(N(C)CCN3CCOCC3)CC2)ccc1OC(C)C,3,4,3,37*,5,9,-1
O=C(N/N=C/c1ccc([N+](=O)[O-])s1)c1cccc(Br)c1,5,4,12,45*,3,9,46*
c1ccc2c(c1)NCC1CCCN21 (stereo unspecified),0,12,22,44*,9,7,18
CC(=O)N1CCc2c1cccc2S(=O)(=O)NC(CC(C)C)C(=O)Nc1ccc(F)cc1Cl (stereo unspecified),nt,nt,1,nt,nt,nt,nt
O=C(CCCn1c(SCC(=O)NC2CCCCC2)nc2ccccc2c1=O)NCC1CCCO1 (stereo unspecified),3,5,5,7,-11,11,nt
O=[N+]([O-])c1cc(F)c2cccnc2c1O,6,9,16,55*,3,9,48*
CCCC(=O)NC(c1ccc(OC)c(OC)c1)c1cc(Cl)c2cccnc2c1O (stereo unspecified),5,9,7,46*,4,6,66*
O=C1CCCC2=C1C(c1ccc(Cl)cc1)C1C(=O)c3ccccc3C1=N2 (stereo unspecified),5,17,29,38*,15,12,31
Cc1ccc(OCCC(=O)OCC(=O)NC2CCCCC2)cc1,nt,nt,2,0,nt,nt,nt
Clc1ccc2nc(-c3ccccn3)c(Nc3ccc4c(c3)OCO4)n2c1,-2,27*,6,58*,-2,11,60*
